Data reported in ChEMBL document CHEMBL4138085, “Design, synthesis and antimicrobial evaluation of novel benzimidazole-incorporated sulfonamide analogues” (Eur J Med Chem, 2017).
Values after ≈ are worked out from the molar mass of the structure shown.

How the values were obtained:
Candida albicans = assay: Antifungal activity against Candida albicans ATCC 76615 after 24 hrs by NCCLS two fold broth microdilution method; format: functional; conditions: ATCC 76615, 24 h
In short: (§1)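 Two-fold serial microdilution following NCCLS. A spore suspension in sterile distilled water was prepared from one-day-old cultures grown on Sabouraud agar and adjusted to a final 1–5 × 10^3 spores/mL. DMSO stocks were diluted in RPMI 1640 to eleven concentrations (0.5–512 µg/mL), inoculated and held at 35 °C for 24 h. Growth was read visually and spectrophotometrically, MIC was the lowest concentration with complete inhibition, and runs were in triplicate.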

Pichia norvegensis = assay: Antifungal activity against Candida mycoderma after 24 hrs by NCCLS two fold broth microdilution method; format: functional
Cyberlindnera jadinii = assay: Antifungal activity against Candida utilis after 24 hrs by NCCLS two fold broth microdilution method; format: functional; conditions: Williopsis jadinii; in short: as §1
Saccharomyces cerevisiae = assay: Antifungal activity against Saccharomyces cerevisiae after 24 hrs by NCCLS two fold broth microdilution method; format: functional; in short: as §1
Aspergillus flavus = assay: Antifungal activity against Aspergillus flavus after 24 hrs by NCCLS two fold broth microdilution method; format: functional; in short: as §1
Staphylococcus aureus [1] = assay: Antibacterial activity against Staphylococcus aureus ATCC 25923 after 24 hrs by NCCLS two fold broth microdilution method; format: functional; conditions: ATCC 25923, 24 h
In short: (§2)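 Two-fold serial broth microdilution in 96-well plates following NCCLS. Compounds were dissolved in DMSO as stocks, then diluted in Mueller–Hinton broth to final concentrations of 0.5–512 µg/mL. Plates were inoculated and incubated at 37 °C for 24 h, with growth read visually and spectrophotometrically. MIC was taken as the lowest concentration giving complete growth inhibition. Run in triplicate, with a DMSO-plus-inoculum solvent control.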

Staphylococcus aureus [2] = assay: Antibacterial activity against methicillin-resistant Staphylococcus aureus N315 after 24 hrs by NCCLS two fold broth microdilution method; format: functional; conditions: N315, 24 h
In short: (§3)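 Two-fold serial broth microdilution per NCCLS. Chloromycin and norfloxacin as reference drugs; DMSO with inoculum, no drug, as solvent control. Incubation 37 °C for 24 h. Growth read visually and spectrophotometrically. MIC is the lowest concentration completely inhibiting growth; triplicate.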

Bacillus subtilis = assay: Antibacterial activity against Bacillus subtilis ATCC 21216 after 24 hrs by NCCLS two fold broth microdilution method; format: functional; conditions: ATCC 21216, 24 h; in short: as §2
Micrococcus luteus = assay: Antibacterial activity against Micrococcus luteus ATCC 4698 after 24 hrs by NCCLS two fold broth microdilution method; format: functional; conditions: NCTC 2665, 24 h; in short: as §2
Bacillus = assay: Antibacterial activity against Bacillus proteus ATCC 13315 after 24 hrs by NCCLS two fold broth microdilution method; format: functional; conditions: ATCC 13315, 24 h; in short: as §2
Escherichia coli = assay: Antibacterial activity against Escherichia coli ATCC 8099 after 24 hrs by NCCLS two fold broth microdilution method; format: functional; conditions: ATCC 8099, 24 h
In short: as §2, with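 “NCCLS.” for “NCCLS. Compounds were dissolved in DMSO as stocks, then diluted in Mueller–Hinton broth to final concentrations of 0.5–512 µg/mL.”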

Pseudomonas aeruginosa = assay: Antibacterial activity against Pseudomonas aeruginosa ATCC 27853 after 24 hrs by NCCLS two fold broth microdilution method; format: functional; conditions: ATCC 27853, 24 h
In short: as §2, with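 “NCCLS.” for “NCCLS. Compounds were dissolved in DMSO as stocks, then diluted in Mueller–Hinton broth to final concentrations of 0.5–512 µg/mL.”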

Salmonella typhi = assay: Antibacterial activity against Bacillus typhi after 24 hrs by NCCLS two fold broth microdilution method; format: functional, Salmonella enterica subsp. enterica serovar Typhi; conditions: Salmonella enterica
In short: as §3, with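 “NCCLS. DMSO stocks diluted in Mueller–Hinton broth to 512, 256, 128, 64, 32, 16, 8, 4, 2, 1, 0.5 µg/mL.” for “NCCLS.”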

Row | SMILES | MIC (Candida albicans) | MIC (Pichia norvegensis) | MIC (Cyberlindnera jadinii) | MIC (Saccharomyces cerevisiae) | MIC (Aspergillus flavus) | MIC (Staphylococcus aureus [1]) | MIC (Staphylococcus aureus [2]) | MIC (Bacillus subtilis) | MIC (Micrococcus luteus) | MIC (Bacillus) | MIC (Escherichia coli) | MIC (Pseudomonas aeruginosa) | MIC (Salmonella typhi)
1 | OC(Cn1cncn1)(Cn1cncn1)c1ccc(F)cc1F [FLUCONAZOLE] | 1 µg/mL (≈ 3.27 µM) | 4 µg/mL (≈ 13.1 µM) | 8 µg/mL (≈ 26.1 µM) | 16 µg/mL (≈ 52.2 µM) | 256 µg/mL (≈ 836 µM) | – | – | – | – | – | – | – | –
2 | Nc1ccc(S(=O)(=O)Cc2nc3ccccc3n2Cc2ccc(Cl)c(Cl)c2)cc1 | 64 µg/mL (≈ 143 µM) | 512 µg/mL (≈ 1150 µM) | 256 µg/mL (≈ 574 µM) | 256 µg/mL (≈ 574 µM) | 512 µg/mL (≈ 1150 µM) | 512 µg/mL (≈ 1150 µM) | 128 µg/mL (≈ 287 µM) | 512 µg/mL (≈ 1150 µM) | 256 µg/mL (≈ 574 µM) | 512 µg/mL (≈ 1150 µM) | 512 µg/mL (≈ 1150 µM) | 512 µg/mL (≈ 1150 µM) | 64 µg/mL (≈ 143 µM)
3 | CC(=O)Nc1ccc(S(=O)(=O)Cc2nc3ccccc3n2Cc2cccc(F)c2)cc1 | 256 µg/mL (≈ 585 µM) | 512 µg/mL (≈ 1170 µM) | 512 µg/mL (≈ 1170 µM) | 32 µg/mL (≈ 73.1 µM) | 256 µg/mL (≈ 585 µM) | 512 µg/mL (≈ 1170 µM) | 256 µg/mL (≈ 585 µM) | 512 µg/mL (≈ 1170 µM) | 512 µg/mL (≈ 1170 µM) | 256 µg/mL (≈ 585 µM) | 128 µg/mL (≈ 293 µM) | 256 µg/mL (≈ 585 µM) | 128 µg/mL (≈ 293 µM)
4 | CCCCCCCn1c(CS(=O)(=O)c2ccc(N)cc2)nc2ccccc21 | 512 µg/mL (≈ 1330 µM) | 512 µg/mL (≈ 1330 µM) | 512 µg/mL (≈ 1330 µM) | 64 µg/mL (≈ 166 µM) | 512 µg/mL (≈ 1330 µM) | 512 µg/mL (≈ 1330 µM) | 512 µg/mL (≈ 1330 µM) | 512 µg/mL (≈ 1330 µM) | 128 µg/mL (≈ 332 µM) | 512 µg/mL (≈ 1330 µM) | 512 µg/mL (≈ 1330 µM) | 512 µg/mL (≈ 1330 µM) | 512 µg/mL (≈ 1330 µM)
5 | CC(=O)Nc1ccc(S(=O)(=O)Cc2nc3ccccc3n2Cc2ccc(Cl)cc2)cc1 | 128 µg/mL (≈ 282 µM) | 32 µg/mL (≈ 70.5 µM) | 512 µg/mL (≈ 1130 µM) | 64 µg/mL (≈ 141 µM) | 512 µg/mL (≈ 1130 µM) | 512 µg/mL (≈ 1130 µM) | 512 µg/mL (≈ 1130 µM) | 256 µg/mL (≈ 564 µM) | 128 µg/mL (≈ 282 µM) | 256 µg/mL (≈ 564 µM) | 128 µg/mL (≈ 282 µM) | 512 µg/mL (≈ 1130 µM) | 64 µg/mL (≈ 141 µM)
6 | CCn1c(CS(=O)(=O)c2ccc(NC(C)=O)cc2)nc2ccccc21 | 64 µg/mL (≈ 179 µM) | 256 µg/mL (≈ 716 µM) | 64 µg/mL (≈ 179 µM) | 512 µg/mL (≈ 1430 µM) | 64 µg/mL (≈ 179 µM) | 128 µg/mL (≈ 358 µM) | 128 µg/mL (≈ 358 µM) | 32 µg/mL (≈ 89.5 µM) | 128 µg/mL (≈ 358 µM) | 64 µg/mL (≈ 179 µM) | 256 µg/mL (≈ 716 µM) | 32 µg/mL (≈ 89.5 µM) | 64 µg/mL (≈ 179 µM)
7 | Nc1ccc(S(=O)(=O)Cc2nc3ccccc3n2Cc2cccc(F)c2)cc1 | 128 µg/mL (≈ 324 µM) | 512 µg/mL (≈ 1290 µM) | 512 µg/mL (≈ 1290 µM) | 8 µg/mL (≈ 20.2 µM) | 256 µg/mL (≈ 647 µM) | 512 µg/mL (≈ 1290 µM) | 128 µg/mL (≈ 324 µM) | 512 µg/mL (≈ 1290 µM) | 512 µg/mL (≈ 1290 µM) | 256 µg/mL (≈ 647 µM) | 128 µg/mL (≈ 324 µM) | 512 µg/mL (≈ 1290 µM) | 512 µg/mL (≈ 1290 µM)
8 | CCCCCCCCCCCCn1c(CS(=O)(=O)c2ccc(N)cc2)nc2ccccc21 | 512 µg/mL (≈ 1120 µM) | 512 µg/mL (≈ 1120 µM) | 512 µg/mL (≈ 1120 µM) | 256 µg/mL (≈ 562 µM) | 512 µg/mL (≈ 1120 µM) | 512 µg/mL (≈ 1120 µM) | 512 µg/mL (≈ 1120 µM) | 512 µg/mL (≈ 1120 µM) | 256 µg/mL (≈ 562 µM) | 512 µg/mL (≈ 1120 µM) | 512 µg/mL (≈ 1120 µM) | 512 µg/mL (≈ 1120 µM) | 512 µg/mL (≈ 1120 µM)
9 | Nc1ccc(S(=O)(=O)Cc2nc3ccccc3n2Cc2ccc(Cl)cc2Cl)cc1 | 16 µg/mL (≈ 35.8 µM) | 512 µg/mL (≈ 1150 µM) | 2 µg/mL (≈ 4.48 µM) | 256 µg/mL (≈ 574 µM) | 4 µg/mL (≈ 8.96 µM) | 8 µg/mL (≈ 17.9 µM) | 128 µg/mL (≈ 287 µM) | 32 µg/mL (≈ 71.7 µM) | 64 µg/mL (≈ 143 µM) | 128 µg/mL (≈ 287 µM) | 16 µg/mL (≈ 35.8 µM) | 32 µg/mL (≈ 71.7 µM) | 128 µg/mL (≈ 287 µM)
10 | CCCCCn1c(CS(=O)(=O)c2ccc(NC(C)=O)cc2)nc2ccccc21 | 256 µg/mL (≈ 641 µM) | 16 µg/mL (≈ 40 µM) | 32 µg/mL (≈ 80.1 µM) | 64 µg/mL (≈ 160 µM) | 32 µg/mL (≈ 80.1 µM) | 32 µg/mL (≈ 80.1 µM) | 128 µg/mL (≈ 320 µM) | 64 µg/mL (≈ 160 µM) | 32 µg/mL (≈ 80.1 µM) | 256 µg/mL (≈ 641 µM) | 256 µg/mL (≈ 641 µM) | 4 µg/mL (≈ 10 µM) | 32 µg/mL (≈ 80.1 µM)
